Measurements from publication PMC3475971 (Analytical and Bioanalytical Chemistry, 2012).

Columns and labels:
Format in all cases: binding
GAK = test: Thermal shift assay; settings: thermal shift assay performed as described in [32]
[1] = biological target: T1, cyclin G-associated kinase (GAK) (Homo sapiens, UniProt O14976); test: Frontal affinity chromatography on GAK capillary column
T1 sequence (O14976 20-347): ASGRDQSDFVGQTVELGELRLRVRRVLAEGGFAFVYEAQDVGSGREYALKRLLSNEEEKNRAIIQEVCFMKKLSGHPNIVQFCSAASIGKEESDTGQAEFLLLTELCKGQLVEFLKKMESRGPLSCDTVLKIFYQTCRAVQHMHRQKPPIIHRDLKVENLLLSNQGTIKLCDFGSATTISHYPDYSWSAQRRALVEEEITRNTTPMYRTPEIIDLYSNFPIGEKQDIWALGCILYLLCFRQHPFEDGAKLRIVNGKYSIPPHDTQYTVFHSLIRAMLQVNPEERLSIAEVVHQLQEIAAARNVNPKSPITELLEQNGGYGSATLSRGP
Summary of the method: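 Human GAK residues 20–347 expressed in E. coli Rosetta (DE3), Ni-NTA and gel-filtration purified, tag removed with TEV protease, then coupled by reductive amination to aldehyde-silica capillary (100 × 0.5 mm). Frontal analysis: 20 mM ammonium acetate pH 6.8, 18 μL/min, 22 °C. Ligand 0.025–0.750 mM, UV 214 nm; DMSO void marker. Saturation moles versus concentration fitted (one-site plus linear nonspecific) for Btot and KD.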

[2] = biological target: T1, cyclin G-associated kinase (GAK); test: Fragment screening by zonal weak affinity chromatography

Compound | increase of melting temperature (ΔTm) of GAK (GAK) [°C] | Kd [1] [µM] | Kd [2] [µM]
O=c1c(O)c(-c2ccc(O)c(O)c2)oc2cc(O)cc(O)c12 [Quercetin] | 9.4 | – | –
Nc1ncnc2c1ncn2[C@@H]1O[C@H](CO)[C@@H](O)[C@H]1O [adenosine] | – | 63 | 41
